Experiment [1] has as its target Class C beta-lactamase CMY-36 (Klebsiella pneumoniae, UniProt Q48435). Nature of the experiment: Inhibition of Klebsiella pneumoniae HP205 cephalosporinase CMY-36 by UV spectrophotometer in presence of 100 uM of cephalothin.
Experiment [2] can be described thus: Inhibition of CMY-2 by UV spectrophotometer in presence of 100 uM of cephalothin.
Experiment [3] can be described thus: Antimicrobial activity against Salmonella enterica serotype Newport AM17274 expressing CMY-31 cephalosporinase by agar dilution method. The format is functional, Salmonella enterica subsp. enterica serovar Newport. Summed up:
(§1)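 MICs of β-lactams determined by agar dilution against the clinical isolates.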
(In general: In agar dilution, organisms are placed on agar that contains the substance at set levels.)

Experiment [4] relates to Klebsiella pneumoniae. Nature of the experiment: Antimicrobial activity against Klebsiella pneumoniae HP205 expressing CMY-36 cephalosporinase by agar dilution method. The format is functional. In outline: as §1
For experiment [5], the system named is Escherichia coli. Briefly: Antimicrobial activity against Escherichia coli DH5[alpha] transformant harboring pA172 plasmid expressing cephalosporinase CMY-31 by agar dilution method. The format is functional.
In experiment [6] the test system is Escherichia coli. Briefly: Antimicrobial activity against Escherichia coli DH5[alpha] transformant harboring pH205 plasmid expressing cephalosporinase CMY-36 by agar dilution method. The format is functional.
Experiment [7] has as its system Escherichia coli. Briefly: Antimicrobial activity against Escherichia coli DH5[alpha] harboring pB-c31 plasmid expressing cephalosporinase CMY-31 by agar dilution method. The format is functional.
Experiment [8] relates to Escherichia coli. Nature of the experiment: Antimicrobial activity against Escherichia coli DH5[alpha] harboring pB-c36 plasmid expressing cephalosporinase CMY-36 by agar dilution method. The format is functional.
Experiment [9] has as its system Escherichia coli. Nature of the experiment: Antimicrobial activity against Escherichia coli DH5[alpha] harboring pB-c2 plasmid expressing cephalosporinase CMY-2 by agar dilution method. The format is functional.
The subject of experiment [10] is Escherichia coli. Briefly: Antimicrobial activity against Escherichia coli DH5[alpha] harboring pBCSK plasmid by agar dilution method. The format is functional.
Experiment [11] in a line: Antimicrobial activity against Salmonella enterica serotype Newport AM17274 expressing CMY-31 cephalosporinase by agar dilution method in presence of clavulanic acid. The format is functional, Salmonella enterica subsp. enterica serovar Newport. Summed up: as §1
Experiment [12] relates to Klebsiella pneumoniae. Nature of the experiment: Antimicrobial activity against Klebsiella pneumoniae HP205 expressing CMY-36 cephalosporinase by agar dilution method in presence of clavulanic acid in presence of clavulanic acid. The class given is functional. Summed up: as §1
For experiment [13], the system named is Escherichia coli. Nature of the experiment: Antimicrobial activity against Escherichia coli DH5[alpha] transformant harboring pA172 plasmid expressing cephalosporinase CMY-31 by agar dilution method in presence of clavulanic acid. The class given is functional.
In experiment [14] the test system is Escherichia coli. Briefly: Antimicrobial activity against Escherichia coli DH5[alpha] transformant harboring pH205 plasmid expressing cephalosporinase CMY-36 by agar dilution method in presence of clavulanic acid. The format is functional.
Experiment [15] relates to Escherichia coli. Nature of the experiment: Antimicrobial activity against Escherichia coli DH5[alpha] harboring pB-c31 plasmid expressing cephalosporinase CMY-31 by agar dilution method in presence of clavulanic acid. The format is functional.
In experiment [16] the test system is Escherichia coli. Briefly: Antimicrobial activity against Escherichia coli DH5[alpha] harboring pB-c36 plasmid expressing cephalosporinase CMY-36 by agar dilution method in presence of clavulanic acid. The class given is functional.
Experiment [17] relates to Escherichia coli. Briefly: Antimicrobial activity against Escherichia coli DH5[alpha] harboring pB-c2 plasmid expressing cephalosporinase CMY-2 by agar dilution method in presence of clavulanic acid. The class given is functional.
Experiment [18] has as its system Escherichia coli. Briefly: Antimicrobial activity against Escherichia coli DH5[alpha] harboring pBCSK plasmid by agar dilution method in presence of clavulanic acid. The class given is functional.
Experiment [19] in a line: Antimicrobial activity against Salmonella enterica serotype Newport AM17274 expressing CMY-31 cephalosporinase by agar dilution method in presence of Tazobactam. The format is functional, Salmonella enterica subsp. enterica serovar Newport.
Experiment [20] has as its system Klebsiella pneumoniae. Briefly: Antimicrobial activity against Klebsiella pneumoniae HP205 expressing CMY-36 cephalosporinase by agar dilution method in presence of Tazobactam. The class given is functional.
The test system of experiment [21] is Escherichia coli. Briefly: Antimicrobial activity against Escherichia coli DH5[alpha] transformant harboring pA172 plasmid expressing cephalosporinase CMY-31 by agar dilution method in presence of Tazobactam. The class given is functional.
Experiment [22] relates to Escherichia coli. Briefly: Antimicrobial activity against Escherichia coli DH5[alpha] transformant harboring pH205 plasmid expressing cephalosporinase CMY-36 by agar dilution method in presence of Tazobactam. The format is functional.
Experiment [23] concerns Escherichia coli. Nature of the experiment: Antimicrobial activity against Escherichia coli DH5[alpha] harboring pB-c31 plasmid expressing cephalosporinase CMY-31 by agar dilution method in presence of Tazobactam. The format is functional.
Experiment [24] deals with Escherichia coli. Nature of the experiment: Antimicrobial activity against Escherichia coli DH5[alpha] harboring pB-c36 plasmid expressing cephalosporinase CMY-36 by agar dilution method in presence of Tazobactam. The class given is functional.
Experiment [25] relates to Escherichia coli. Briefly: Antimicrobial activity against Escherichia coli DH5[alpha] harboring pB-c2 plasmid expressing cephalosporinase CMY-2 by agar dilution method in presence of Tazobactam. The format is functional.
Experiment [26] concerns Escherichia coli. Nature of the experiment: Antimicrobial activity against Escherichia coli DH5[alpha] harboring pBCSK plasmid by agar dilution method in presence of Tazobactam. The format is functional.

Converted amounts (≈) assume the structure as drawn. Some results are limits rather than exact numbers.

Class C beta-lactamase CMY-36, sequence (Q48435 whole entry): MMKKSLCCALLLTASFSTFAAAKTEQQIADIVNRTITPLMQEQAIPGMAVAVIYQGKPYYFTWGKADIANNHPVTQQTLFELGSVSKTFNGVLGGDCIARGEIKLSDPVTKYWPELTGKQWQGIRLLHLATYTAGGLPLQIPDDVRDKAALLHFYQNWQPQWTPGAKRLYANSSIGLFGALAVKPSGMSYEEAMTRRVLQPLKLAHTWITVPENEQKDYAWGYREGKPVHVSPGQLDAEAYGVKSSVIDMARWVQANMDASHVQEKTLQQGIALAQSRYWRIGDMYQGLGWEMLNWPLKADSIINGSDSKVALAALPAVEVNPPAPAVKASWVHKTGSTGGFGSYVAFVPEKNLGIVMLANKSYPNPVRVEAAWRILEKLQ

As a reminder, the IC50 is the concentration that inhibits the measured activity by half. As for `C[C@]1(/C=C\C#N)[C@H](C(=O)O)N2C(=O)C[C@H]2S1(=O)=O`, the IC50 in [1] and in experiment [2] was 300 nM throughout.
Broadly, the MIC is the lowest concentration that inhibits growth of the organism. As for `CC1(C)S[C@@H]2[C@H](NC(=O)[C@H](C(=O)O)c3ccsc3)C(=O)N2[C@H]1C(=O)O` [TICARCILLIN], the MIC in experiment [3], in [4], in [5], in [6], in experiment [7] and in experiment [8] was above 256 µg/mL throughout. Also, the results for the MIC in experiment [9] and in experiment [10] were above 256 µg/mL and 2 µg/mL (≈ 5.2 µM), respectively.
`C[C@@H](O)[C@H]1C(=O)N2C(C(=O)O)=C(SCCNC=N)C[C@H]12` [IMIPENEM ANHYDROUS]: the MIC in [3] turned out to be 0.25 µg/mL (≈ 0.835 µM); in experiment [4], 0.5 µg/mL (≈ 1.67 µM); in experiment [5] it was 0.5 µg/mL (≈ 1.67 µM); in experiment [6], 0.5 µg/mL (≈ 1.67 µM); in experiment [7] it was 0.5 µg/mL (≈ 1.67 µM); in experiment [8] it was 0.5 µg/mL (≈ 1.67 µM). Besides, in experiment [9], it took 0.5 µg/mL (≈ 1.67 µM) to inhibit growth (MIC).
Regarding `Cc1onc(-c2ccccc2Cl)c1C(=O)N[C@@H]1C(=O)N2[C@@H]1SC(C)(C)[C@@H]2C(=O)O` [CLOXACILLIN], the IC50 in experiment [1] and in [2] was 4 nM throughout.
Take `CO[C@@]1(NC(=O)Cc2cccs2)C(=O)N2C(C(=O)O)=C(COC(N)=O)CS[C@@H]21` [CEFOXITIN]: the minimum inhibitory concentration (MIC) in [3], in experiment [4], in experiment [5], in experiment [6], in [7] and in experiment [8] was above 256 µg/mL throughout. The minimal inhibitory concentration (MIC) is above 256 µg/mL in experiment [9] and 4 µg/mL (≈ 9.36 µM) in [10].
Turning to `CO/N=C(\C(=O)N[C@@H]1C(=O)N2C(C(=O)O)=C(CSc3nc(=O)c(O)nn3C)CS[C@H]12)c1csc(N)n1` [CEFTRIAXONE], the minimum inhibitory concentration (MIC) in experiment [3] turned out to be 16 µg/mL (≈ 28.9 µM); in [4] it was 32 µg/mL (≈ 57.7 µM); in experiment [5], 32 µg/mL (≈ 57.7 µM); in experiment [6], 64 µg/mL (≈ 115 µM); in [7], 256 µg/mL (≈ 462 µM); in experiment [8] it was 128 µg/mL (≈ 231 µM). The figures for the minimum inhibitory concentration (MIC) in experiment [9] and in experiment [10] were 128 µg/mL (≈ 231 µM) and 0.12 µg/mL (≈ 0.216 µM), respectively.
As for `CC1(C)S[C@@H]2[C@H](NC(=O)[C@H](N)c3ccc(O)cc3)C(=O)N2[C@H]1C(=O)O` [AMOXICILLIN], the minimal inhibitory concentration (MIC) in experiment [3], in [4], in experiment [5], in experiment [6], in [7] and in [8] was above 256 µg/mL in each case. The minimal inhibitory concentration (MIC) in [9] is above 256 µg/mL; in experiment [10] it was 2 µg/mL (≈ 5.47 µM); in experiment [11], above 64 µg/mL; in experiment [12], above 64 µg/mL; in experiment [13], above 64 µg/mL; in experiment [14], above 64 µg/mL. The MIC in experiment [15] was above 64 µg/mL; in experiment [16] it was above 64 µg/mL; in [17], above 64 µg/mL; in experiment [18], 2 µg/mL.
Turning to `CO/N=C(\C(=O)N[C@@H]1C(=O)N2C(C(=O)O)=C(COC(N)=O)CS[C@H]12)c1ccco1` [CEFUROXIME], the MIC in [3], in experiment [4], in experiment [5], in [6], in experiment [7] and in [8] was above 256 µg/mL throughout. Besides, the minimum inhibitory concentration (MIC) was above 256 µg/mL in experiment [9] and 2 µg/mL (≈ 4.71 µM) in experiment [10].
On to `CCN1CCN(C(=O)N[C@@H](C(=O)N[C@@H]2C(=O)N3[C@@H]2SC(C)(C)[C@@H]3C(=O)O)c2ccccc2)C(=O)C1=O` [PIPERACILLIN], for which the minimum inhibitory concentration (MIC) in [3] is 64 µg/mL (≈ 124 µM); in experiment [4] it was 128 µg/mL (≈ 247 µM); in [5], 128 µg/mL (≈ 247 µM); in experiment [6], 128 µg/mL (≈ 247 µM); in experiment [7] it was 256 µg/mL (≈ 495 µM); in experiment [8] it was 256 µg/mL (≈ 495 µM). The minimum inhibitory concentration (MIC) in experiment [9] was 256 µg/mL (≈ 495 µM); in experiment [10], 1 µg/mL (≈ 1.93 µM); in experiment [19] it was 16 µg/mL; in [20] it was 32 µg/mL; in experiment [21], 32 µg/mL; in experiment [22] it was 32 µg/mL. In addition, the minimum inhibitory concentration (MIC) was found to be 64 µg/mL in experiment [23], 64 µg/mL in experiment [24], 64 µg/mL in [25] and 0.5 µg/mL in experiment [26].
With `CC(C)(O/N=C(\C(=O)N[C@@H]1C(=O)N2C(C(=O)[O-])=C(C[n+]3ccccc3)CS[C@H]12)c1csc(N)n1)C(=O)O` [CEFTAZIDIME], the MIC in [3] came out at 32 µg/mL (≈ 58.5 µM); in experiment [4], 64 µg/mL (≈ 117 µM); in [5], 128 µg/mL (≈ 234 µM); in [6], 128 µg/mL (≈ 234 µM); in experiment [7], 256 µg/mL (≈ 468 µM); in [8], 256 µg/mL (≈ 468 µM). The MIC in experiment [9] came to 256 µg/mL (≈ 468 µM); in experiment [10] it was 0.5 µg/mL (≈ 0.915 µM).
`CO/N=C(\C(=O)N[C@@H]1C(=O)N2C(C(=O)[O-])=C(C[N+]3(C)CCCC3)CS[C@H]12)c1csc(N)n1`: the MIC in experiment [3] was found to be 0.12 µg/mL (≈ 0.25 µM); in [5] it was 0.12 µg/mL (≈ 0.25 µM); in [6], 0.25 µg/mL (≈ 0.52 µM); in experiment [7], 0.25 µg/mL (≈ 0.52 µM); in experiment [8] it was 0.25 µg/mL (≈ 0.52 µM); in experiment [9], 0.25 µg/mL (≈ 0.52 µM).
Consider `CO/N=C(\C(=O)N[C@@H]1C(=O)N2C(C(=O)O)=C(COC(C)=O)CS[C@H]12)c1csc(N)n1` [CEFOTAXIME], for which the MIC in experiment [3] came out at 32 µg/mL (≈ 70.3 µM); in [4] it was 32 µg/mL (≈ 70.3 µM); in experiment [5], 32 µg/mL (≈ 70.3 µM); in experiment [6], 32 µg/mL (≈ 70.3 µM); in experiment [7] it was 128 µg/mL (≈ 281 µM); in experiment [8], 128 µg/mL (≈ 281 µM). Moreover, the values for the minimal inhibitory concentration (MIC) in experiment [9] and in experiment [10] were 128 µg/mL (≈ 281 µM) and 0.12 µg/mL (≈ 0.263 µM), respectively.

(Values after ChEMBL document CHEMBL1629653, “CMY-31 and CMY-36 cephalosporinases encoded by ColE1-like plasmids” (Antimicrob Agents Chemother, 2009).)
